The subject of one data set is B16. Put plainly: Ratio of ED50 of compound to that of ED50 of paclitaxel; ED50 expressed as concentration which produces 50% inhibition of proliferation of B16 melanoma cells after 40h incubation. Format: functional, Mus musculus. Put shortly:
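B16 melanoma cells were incubated with compound for 40 h. Each value is expressed as a ratio to the paclitaxel ED50.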

Data set [1] deals with Tubulin beta-1 chain (Homo sapiens) (UniProt Q9H4B7). Put plainly: Ratio of ED50 of compound to that of ED50 of paclitaxel; ED50 expressed as concentration which causes polymerization of 50% of the tubulin in microtubule assembly assay (in vitro). The class given is functional. Put shortly:
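In vitro microtubule assembly assay. […] Each compound's ED50 is expressed as a ratio to the paclitaxel ED50.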

Data set [2] in a line: Ratio of solubility to that of paclitaxel solubility; range 23-28. The class given is ADME.
Data set [3] can be described thus: Aqueous solubility was determined; range 6.8-8.4. The class given is physicochemical. Particulars: aqueous medium (not further specified).
A short description of data set [4]: Aqueous solubility was determined. The class given is physicochemical. Particulars: aqueous medium (not further specified).
Data set [5] in a line: Ratio of solubility to that of paclitaxel solubility. The class given is ADME.
A short description of data set [6]: Aqueous solubility was determined; range 5-6. The class given is physicochemical. Particulars: aqueous medium (not further specified).
The nature of data set [7]: Ratio of solubility to that of paclitaxel solubility; range 17-20. Format: ADME.

One may read the solubility as the dissolved amount per volume that the medium holds. High values mean a readily soluble substance, low ones a poorly soluble substance.

Converted amounts (≈) assume the structure as drawn.

Sequence of Tubulin beta-1 chain (Homo sapiens) (Q9H4B7 whole entry): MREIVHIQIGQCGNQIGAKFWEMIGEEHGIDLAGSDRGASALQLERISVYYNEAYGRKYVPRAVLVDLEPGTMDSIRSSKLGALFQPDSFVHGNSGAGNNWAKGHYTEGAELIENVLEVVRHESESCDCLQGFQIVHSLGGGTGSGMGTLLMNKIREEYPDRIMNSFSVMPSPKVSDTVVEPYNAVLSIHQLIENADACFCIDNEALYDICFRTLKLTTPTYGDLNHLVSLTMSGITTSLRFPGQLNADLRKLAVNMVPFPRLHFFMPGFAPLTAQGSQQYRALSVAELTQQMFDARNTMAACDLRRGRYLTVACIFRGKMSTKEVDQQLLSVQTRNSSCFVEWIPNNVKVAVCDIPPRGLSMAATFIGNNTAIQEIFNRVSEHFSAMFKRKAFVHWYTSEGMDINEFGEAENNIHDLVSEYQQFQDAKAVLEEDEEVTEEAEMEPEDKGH

Take `CC(=O)O[C@@]12COC1C[C@H](O)[C@@]1(C)C(=O)[C@H](O)C3=C(C)[C@@H](OC(=O)[C@H](O)[C@@H](NC(=O)c4cccs4)C(C)(C)C)C[C@@](O)([C@@H](OC(=O)c4ccccc4)[C@@H]12)C3(C)C` (some centres undefined): the ED50 ratio in the data set on B16 was found to be 0.53; in data set [1], 0.42. In addition, the Ratio in data set [2] was 28. Further, the concentration in solution in data set [3] (solubility) was 8.4 µg/mL (≈ 10.5 µM).

In data set [4], `CC(=O)O[C@@]12COC1C[C@H](O)[C@@]1(C)C(=O)[C@H](O)C3=C(C)[C@@H](OC(=O)[C@H](O)[C@@H](NC(=O)c4ccc(C)s4)C(C)(C)C)C[C@@](O)([C@@H](OC(=O)c4ccccc4)[C@@H]12)C3(C)C` (some centres undefined) registered a solubility of 4 µg/mL (≈ 4.93 µM). In the data set on B16, the ED50 ratio worked out at 32. Also, the Ratio in data set [5] amounted to 13.

With `CC(=O)O[C@@]12COC1C[C@H](O)[C@@]1(C)C(=O)[C@H](O)C3=C(C)[C@@H](OC(=O)[C@H](O)[C@@H](NC(=O)c4ccoc4)C(C)(C)C)C[C@@](O)([C@@H](OC(=O)c4ccccc4)[C@@H]12)C3(C)C` (some centres undefined), the figures for the ED50 ratio (in the data set on B16; in data set [1]) were 2.3 and 1.6, respectively.

As to `CC(=O)O[C@@]12COC1C[C@H](O)[C@@]1(C)C(=O)[C@H](O)C3=C(C)[C@@H](OC(=O)[C@H](O)[C@@H](NC(=O)C4CCC4)C(C)(C)C)C[C@@](O)([C@@H](OC(=O)c4ccccc4)[C@@H]12)C3(C)C` (some centres undefined), the solubility in data set [4] was determined as 24 µg/mL (≈ 31.2 µM). In addition, the ED50 ratio with B16 is given as 3. In data set [5], the Ratio is 80.

In data set [4], `CC(=O)O[C@@]12COC1C[C@H](O)[C@@]1(C)C(=O)[C@H](O)C3=C(C)[C@@H](OC(=O)[C@H](O)[C@@H](NC(=O)/C=C/c4cccs4)C(C)(C)C)C[C@@](O)([C@@H](OC(=O)c4ccccc4)[C@@H]12)C3(C)C` (some centres undefined) returned a solubility of 1 µg/mL (≈ 1.21 µM).

`CCCCCCOC(=O)N[C@H]([C@@H](O)C(=O)O[C@H]1C[C@@]2(O)[C@@H](OC(=O)c3ccccc3)[C@H]3[C@](C)(C(=O)[C@H](O)C(=C1C)C2(C)C)[C@@H](O)CC1OC[C@]13OC(C)=O)C(C)(C)C` (some centres undefined): the ED50 ratio in the data set with B16 was determined as 12; in data set [1], 2.3.

In turn, `CC(=O)O[C@@]12COC1C[C@H](O)[C@@]1(C)C(=O)[C@H](O)C3=C(C)[C@@H](OC(=O)[C@H](O)[C@@H](NC(=O)c4ccco4)C(C)(C)C)C[C@@](O)([C@@H](OC(=O)c4ccccc4)[C@@H]12)C3(C)C` (some centres undefined) had a solubility in data set [4] of 22 µg/mL (≈ 28.1 µM). The ED50 ratio with B16 is 2.1. Further, in data set [5], the Ratio was determined as 73.

Turning to `CC(=O)O[C@@]12COC1C[C@H](O)[C@@]1(C)C(=O)[C@H](O)C3=C(C)[C@@H](OC(=O)[C@H](O)[C@@H](NC(=O)Cc4cccs4)C(C)(C)C)C[C@@](O)([C@@H](OC(=O)c4ccccc4)[C@@H]12)C3(C)C` (some centres undefined), in data set [4], the solubility turned out to be 6.7 µg/mL (≈ 8.25 µM). For the same compound, in the data set with B16, the ED50 ratio is 3.3. In addition, in data set [5], the Ratio was 23.

In turn, `CC(=O)O[C@@]12COC1C[C@H](O)[C@@]1(C)C(=O)[C@H](O)C3=C(C)[C@@H](OC(=O)[C@H](O)[C@@H](NC(=O)c4ccsc4)C(C)(C)C)C[C@@](O)([C@@H](OC(=O)c4ccccc4)[C@@H]12)C3(C)C` (some centres undefined) displayed a solubility in data set [4] of 4.7 µg/mL (≈ 5.89 µM). In the data set on B16, the ED50 ratio amounted to 1.2. Moreover, the Ratio in data set [5] is 16.

In turn, `CC(=O)O[C@@]12COC1C[C@H](O)[C@@]1(C)C(=O)[C@H](O)C3=C(C)[C@@H](OC(=O)[C@H](O)[C@@H](NC(=O)c4cccn4C)C(C)(C)C)C[C@@](O)([C@@H](OC(=O)c4ccccc4)[C@@H]12)C3(C)C` (some centres undefined) gave a solubility in data set [4] of 0.5 µg/mL (≈ 0.629 µM). Also, the ED50 ratio in the data set on B16 stood at 1.2. For the same compound, the Ratio in data set [5] worked out at 1.8.

In the case of `CC(=O)O[C@@]12COC1C[C@H](O)[C@@]1(C)C(=O)[C@H](O)C3=C(C)[C@@H](OC(=O)[C@H](O)[C@@H](NC(=O)OC(C)(C)C)C(C)(C)C)C[C@@](O)([C@@H](OC(=O)c4ccccc4)[C@@H]12)C3(C)C` (some centres undefined), the concentration in solution in data set [4] (solubility) came to 33 µg/mL (≈ 41.9 µM). Also, the ED50 ratio in the data set with B16 came out at 0.4. Further, the Ratio in data set [5] was determined as 110.

With `CC(=O)O[C@@]12COC1C[C@H](O)[C@@]1(C)C(=O)[C@H](O)C3=C(C)[C@@H](OC(=O)[C@H](O)[C@@H](NC(=O)C4CCCC4)C(C)(C)C)C[C@@](O)([C@@H](OC(=O)c4ccccc4)[C@@H]12)C3(C)C` (some centres undefined), the ED50 ratio in the data set with B16 was 1.4; in data set [1] it was 1.5.

Consider `CC(=O)O[C@@]12COC1C[C@H](O)[C@@]1(C)C(=O)[C@H](O)C3=C(C)[C@@H](OC(=O)[C@H](O)[C@@H](NC(=O)C4CCCCC4)C(C)(C)C)C[C@@](O)([C@@H](OC(=O)c4ccccc4)[C@@H]12)C3(C)C` (some centres undefined), for which the concentration in solution in data set [4] (solubility) came to 45 µg/mL (≈ 56.4 µM). Besides, in the data set with B16, the ED50 ratio was 3.8. Moreover, the Ratio in data set [5] came to 150.

On to `CC(=O)O[C@@]12CO[C@@H]1C[C@H](O)[C@@]1(C)C(=O)[C@H](O)C3=C(C)[C@@H](OC(=O)[C@H](O)[C@@H](NC(=O)OC(C)(C)C)c4ccccc4)C[C@@](O)([C@@H](OC(=O)c4ccccc4)[C@H]21)C3(C)C.O.O.O` [DOCETAXEL], for which the concentration in solution in data set [6] (solubility) came to 6 µg/mL. For the same compound, the ED50 ratio in the data set on B16 turned out to be 0.41; in data set [1] it was 0.45. Besides, the Ratio in data set [7] came out at 20.

In the case of `CC(=O)O[C@H]1C(=O)[C@@]2(C)[C@H]([C@H](OC(=O)c3ccccc3)[C@]3(O)C[C@H](OC(=O)[C@H](O)[C@@H](NC(=O)c4ccccc4)c4ccccc4)C(C)=C1C3(C)C)[C@]1(OC(C)=O)CO[C@@H]1C[C@@H]2O` [PACLITAXEL], in the data set on B16, the ED50 ratio was found to be 1. Further, the Ratio in data set [5] was 1.

With `CC(=O)O[C@@]12COC1C[C@H](O)[C@@]1(C)C(=O)[C@H](O)C3=C(C)[C@@H](OC(=O)[C@H](O)[C@@H](NC(=O)c4ccccc4)C(C)(C)C)C[C@@](O)([C@@H](OC(=O)c4ccccc4)[C@@H]12)C3(C)C` (some centres undefined) [BUTITAXEL], the solubility in data set [4] was determined as 2.8 µg/mL (≈ 3.54 µM). Also, the ED50 ratio with B16 was 7.5. For the same compound, the Ratio in data set [5] came to 9.3.

`CC(=O)O[C@@]12COC1C[C@H](O)[C@@]1(C)C(=O)[C@H](O)C3=C(C)[C@@H](OC(=O)[C@H](O)[C@@H](NC(=O)OC(C)C)C(C)(C)C)C[C@@](O)([C@@H](OC(=O)c4ccccc4)[C@@H]12)C3(C)C` (some centres undefined) registered a solubility in data set [4] of 0.5 µg/mL (≈ 0.646 µM). The ED50 ratio in the data set on B16 stood at 1.2. Moreover, the Ratio in data set [5] was 1.7.

Turning to `CCOC(=O)N[C@H]([C@@H](O)C(=O)O[C@H]1C[C@@]2(O)[C@@H](OC(=O)c3ccccc3)[C@H]3[C@](C)(C(=O)[C@H](O)C(=C1C)C2(C)C)[C@@H](O)CC1OC[C@]13OC(C)=O)C(C)(C)C` (some centres undefined), the solubility in data set [4] turned out to be 9.7 µg/mL (≈ 12.8 µM). In the data set with B16, the ED50 ratio is listed as 3.4. Besides, in data set [5], the Ratio worked out at 32.

With `CC(=O)O[C@@]12COC1C[C@H](O)[C@@]1(C)C(=O)[C@H](O)C3=C(C)[C@@H](OC(=O)[C@H](O)[C@@H](NC(=O)c4sccc4C)C(C)(C)C)C[C@@](O)([C@@H](OC(=O)c4ccccc4)[C@@H]12)C3(C)C` (some centres undefined), the ED50 ratio came to 1.3 with B16 and 1.4 in data set [1].

For `CCCOC(=O)N[C@H]([C@@H](O)C(=O)O[C@H]1C[C@@]2(O)[C@@H](OC(=O)c3ccccc3)[C@H]3[C@](C)(C(=O)[C@H](O)C(=C1C)C2(C)C)[C@@H](O)CC1OC[C@]13OC(C)=O)C(C)(C)C` (some centres undefined), the ED50 ratio came to 1.5 with B16 and 1.7 in data set [1].

For `CCC(CC)C(=O)N[C@H]([C@@H](O)C(=O)O[C@H]1C[C@@]2(O)[C@@H](OC(=O)c3ccccc3)[C@H]3[C@](C)(C(=O)[C@H](O)C(=C1C)C2(C)C)[C@@H](O)CC1OC[C@]13OC(C)=O)C(C)(C)C` (some centres undefined), the ED50 ratio was 26 in the data set with B16 and 1.7 in data set [1].

As to `CC(=O)O[C@@]12COC1C[C@H](O)[C@@]1(C)C(=O)[C@H](O)C3=C(C)[C@@H](OC(=O)[C@H](O)[C@@H](NC(=O)C4CC4)C(C)(C)C)C[C@@](O)([C@@H](OC(=O)c4ccccc4)[C@@H]12)C3(C)C` (some centres undefined), the solubility in data set [4] came out at 45 µg/mL (≈ 59.5 µM). Besides, in the data set with B16, the ED50 ratio is on record as 2.1. Further, the Ratio in data set [5] amounted to 150.
